Measurements collected from several papers.
Target: Calcium/calmodulin-dependent protein kinase kinase 1 (CAMKK1, Homo sapiens, UniProt Q8N5S9)

| SMILES | test | setting | endpoint | result |
| --- | --- | --- | --- | --- |
| Cn1c2c(c3ccc(Cl)c(Cl)c31)C(C#N)C(C)(C)NC2=O (stereo not shown) | thermal stability, DSF | 10 µM | ΔTm | 2.6 °C |
| CCCCNc1ncc2c(-c3ccc(F)cc3)nn(C[C@H]3CC[C@H](N)CC3)c2n1 | target engagement in cells, inhibitor, chemoproteomics | 20 mM | inhibition | 20.6% |
| Nc1ncnc2occ(-c3ccc(NC(=O)Nc4cc(C(F)(F)F)ccc4F)cc3)c12 | cell-free assay, inhibitor | 20 µM | remaining signal | 28% |
| COc1cc(Cl)c(C(=O)N[C@@H](CN[C@H]2CC[C@@H](N)CC2)Cc2ccc(C#N)cc2)cc1-c1ccc(CN[C@H](C)c2ccc(C)cc2)o1 | enzyme activity, inhibitor | 1 µM | remaining activity | 100% |
| COc1ccc2c(c1)O[C@H](c1ccc(OC)c(OC)c1)C[C@@H]2NC(=O)C1(c2ccc3c(c2)OC(F)(F)O3)CC1 | cell-free assay, competition with immobilised ligand | 1 µM | remaining binding | 100% |
| COc1cccc2c(NCc3ccccc3)nc(-n3c(N)nc4ccccc43)nc12 | target engagement in cells, inhibitor, chemoproteomics | 20 mM | inhibition | -24.9% |
| COCCOc1nc(-c2ccc(Cl)nc2)nc2c1CN(C(=O)c1ncn3ccccc13)CC2 | cell-free assay, competition with immobilised ligand | 0.1 µM | remaining binding | 100% |
| O=C(Nc1cnn(-c2csc(C(=O)NC3COC3)c2)c1)Nc1c(F)cccc1Cl | enzyme activity, inhibitor | 5 µM | remaining activity | 93.7% |
| CN(c1ccnc(CNc2nc(Nc3ccc4c(c3)CC(=O)N4)ncc2C(F)(F)F)n1)S(C)(=O)=O | cell-free assay, competition with immobilised ligand | 1 µM | remaining binding | 90% |
| Cn1c2c(Cl)c(Cl)ccc2c2cc(N)[nH]c(=O)c21 | thermal stability, DSF | 10 µM | ΔTm | 0.7 °C |
| Cc1ccc(C(=O)NCc2ccsc2)cc1C#Cc1cn(C(C)C)c2ncnc(N)c12 | enzyme activity, inhibitor | 1 µM | activity vs control | 84% |
| Cn1c2c(c3ccc(Cl)c(Cl)c31)C(C#N)C1(CCOCC1)NC2=O (stereo not shown) | thermal stability, DSF | 10 µM | ΔTm | 1.2 °C |
| Oc1ccc(-c2nc(-c3ccncc3)c(-c3ccc(F)cc3)[nH]2)cc1 | cell-free assay | 0.5 µM | remaining signal | 123% |
| Cc1c(NC(=O)c2cc(C(N)=O)nc3cc(F)ccc23)c(C(F)(F)F)nn1Cc1ccc(C#N)cc1 | cell-free assay, competition with immobilised ligand | 1 µM | remaining binding | 97% |
| Cc1sc(C(=O)NC2COC2)cc1-n1cc(NC(=O)Nc2c(F)cccc2Cl)cn1 | enzyme activity, inhibitor | 10 µM | remaining activity | 121% |
| Nc1nc(Nc2ccc(S(N)(=O)=O)cc2)nn1C(=O)c1c(F)cccc1F | cell-free assay | 0.5 µM | remaining signal | 86.4% |
| Cc1nc(N2CC[C@@H](O)C2)ncc1-c1cc(C(F)(F)F)cc2[nH]ncc12 | binding, competition with immobilised ligand | 1 µM | remaining binding | 100% |
| COc1cc(Nc2c(C#N)cnc3cc(OCCCN4CCN(C)CC4)c(OC)cc23)c(Cl)cc1Cl | cell-free assay | 0.5 µM | remaining signal | 84.8% |
| CCCCN(CCCC)C(=O)CN1C[C@H](c2cc(OC)c3c(c2)OCO3)[C@@H](C(=O)O)[C@@H]1CC(C)(C)CCC | cell-free assay, competition with immobilised ligand | 1 µM | remaining binding | 100% |
